Measured values reported in ChEMBL document CHEMBL1127738, “14 alpha,14' beta-[Dithiobis[(2-oxo-2,1-ethanediyl)imino]]bis (7,8-dihydromorphinone) and 14 alpha,14' beta-[dithiobis[(2-oxo-2,1- ethanediyl)imino]]bis[7,8-dihydro-N-(cyclopropylmethyl)normorphinone]: chemistry and opioid binding properties” (J Med Chem, 1994).
Square brackets hold non-standard residues; d marks the D form. Peptide text beside a SMILES is read from it. * marks the point of attachment. Tyr(Nα,Nα-allyl2) = C=CCN(CC=C)[C@@H](Cc1ccc(O)cc1)C(=O)*; Aib = CC(C)(N)C(=O)O

How the values were obtained:
[1] = target: Mu-type opioid receptor (Bos taurus) (UniProt P79350); assay: Evaluation for the ability of mu opioid to protect the [3H]DAMGO binding site from alkylation
Chain of Mu-type opioid receptor (Bos taurus) (P79350 whole entry): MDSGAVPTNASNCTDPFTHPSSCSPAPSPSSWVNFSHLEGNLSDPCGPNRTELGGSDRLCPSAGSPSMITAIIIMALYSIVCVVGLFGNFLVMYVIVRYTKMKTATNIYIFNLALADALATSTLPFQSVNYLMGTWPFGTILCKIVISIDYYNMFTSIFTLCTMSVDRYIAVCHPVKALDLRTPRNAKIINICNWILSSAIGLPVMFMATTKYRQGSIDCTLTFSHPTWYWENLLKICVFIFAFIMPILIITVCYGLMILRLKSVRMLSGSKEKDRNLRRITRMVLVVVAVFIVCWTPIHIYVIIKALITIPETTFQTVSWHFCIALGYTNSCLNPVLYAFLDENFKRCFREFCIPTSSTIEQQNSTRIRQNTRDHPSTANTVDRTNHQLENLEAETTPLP

Mu-type opioid receptor = Mu-type opioid receptor (Bos taurus, UniProt P79350); assay: Evaluation for the inhibition of mu opioid binding to bovine striatal membranes by the affinity ligand 0.25 nM [3H]DAMGO radiolabeled opioid; parameters: species or system Striatum, Membrane
Chain of Mu-type opioid receptor (P79350 whole entry): as above
How it was run: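 Competition binding on bovine striatal membranes: twelve compound concentrations with radioligand in 1 mL of 50 mM Tris-HCl pH 7.5 at 25 °C, with 5 mM MgCl2 and 0.1 mM PMSF. Incubation was 60 min for [3H]DAMGO and [3H]U69,593 and 4 h for [3H]pCl-DPDPE. […] Filtration used PEI-soaked filters for the κ and δ ligands. Mean IC50 ± SE, three experiments.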

[2] = target: Mu-type opioid receptor (Bos taurus) (UniProt P79350); assay: Effect of DTT on Wash-Resistant Inhibition of [3H]DAMGO by 10 nM
How it was run: (§1)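 They were then given 40 mM DTT for 10 min at 4 °C in 2 mL of 50 mM Tris-HCl pH 7.5, followed by four centrifugal washes. […] Results are % of control without ligand or DTT; mean ± SE, three experiments in triplicate.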

[3] = target: Delta-type opioid receptor (Homo sapiens) (UniProt P41143); assay: Evaluation for the ability of delta opioids to protect the [3H]DAMGO binding site from alkylation; conditions: Bos taurus
Chain of Delta-type opioid receptor (Homo sapiens) (P41143 whole entry): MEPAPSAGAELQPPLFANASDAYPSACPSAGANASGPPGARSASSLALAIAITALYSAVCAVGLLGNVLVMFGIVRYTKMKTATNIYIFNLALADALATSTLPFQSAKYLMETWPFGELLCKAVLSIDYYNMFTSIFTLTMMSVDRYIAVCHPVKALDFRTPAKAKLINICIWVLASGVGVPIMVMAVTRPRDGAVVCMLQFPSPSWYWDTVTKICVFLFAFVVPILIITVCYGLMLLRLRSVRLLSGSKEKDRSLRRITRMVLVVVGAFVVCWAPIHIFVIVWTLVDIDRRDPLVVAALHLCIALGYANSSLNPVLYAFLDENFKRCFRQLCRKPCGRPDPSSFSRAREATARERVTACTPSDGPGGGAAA
How it was run: (§2)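 Protection assay on TPCK-pretreated calf striatal membranes. Membranes were preincubated with 100 nM protecting opioid in 50 mM Tris-HCl pH 7.5 for 30 min at 37 °C. The disulfide ligand (40 or 80 nM) was then added for 2 min at 37 °C in 2 mL. After four centrifugal washes, 0.25 nM [3H]DAMGO binding was measured. Results are % of untreated control; mean ± SE, three experiments in triplicate.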

[4] = target: Kappa-type opioid receptor (Homo sapiens) (UniProt P41145); assay: Evaluation for the ability of kappa opioids to protect the [3H]-DAMGO binding site from alkylation; conditions: Bos taurus; how it was run: as §2
Chain of Kappa-type opioid receptor (Homo sapiens) (P41145 whole entry): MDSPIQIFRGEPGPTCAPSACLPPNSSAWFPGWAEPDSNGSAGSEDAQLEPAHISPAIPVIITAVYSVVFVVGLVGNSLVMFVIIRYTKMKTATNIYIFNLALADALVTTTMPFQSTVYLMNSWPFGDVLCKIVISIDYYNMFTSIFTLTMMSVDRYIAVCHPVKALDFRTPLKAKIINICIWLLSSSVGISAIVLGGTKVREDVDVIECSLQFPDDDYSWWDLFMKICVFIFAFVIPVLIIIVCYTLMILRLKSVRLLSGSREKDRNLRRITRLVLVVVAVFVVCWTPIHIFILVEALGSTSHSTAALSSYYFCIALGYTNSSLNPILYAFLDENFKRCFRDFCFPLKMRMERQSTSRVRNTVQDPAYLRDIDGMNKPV

[5] = target: Mu-type opioid receptor (Bos taurus) (UniProt P79350); assay: Evaluation for the ability of mu opioids to protect the [3H]DAMGO binding site from alkylation; how it was run: as §2
[6] = target: Mu-type opioid receptor (Bos taurus) (UniProt P79350); assay: Effect of DTT on Wash-Resistant Inhibition of [3H]DAMGO at 10 nM of the compound; how it was run: as §1

Structure (SMILES) | Activity [1] | IC50 (Mu-type opioid receptor) [nM] | other results
Oc1ccc2c3c1O[C@H]1c4[nH]c5ccccc5c4C[C@@]4(O)[C@@H](C2)N(CC2CC2)CC[C@]314 | 25 |  | 
CN1CC[C@]23c4c5ccc(O)c4O[C@H]2[C@@H](O)C=C[C@H]3[C@H]1C5 | 67 |  | 
O=C(CSSCC(=O)N[C@@]12CCC(=O)[C@@H]3Oc4c(O)ccc5c4[C@@]31CCN(CC1CC1)[C@@H]2C5)N[C@@]12CCC(=O)[C@@H]3Oc4c(O)ccc5c4[C@@]31CCN(CC1CC1)[C@@H]2C5 |  | 3.29 | inhibition [2]: 63%; Activity [3]: 25; Activity [4]: 30
C=CCN(CC=C)[C@@H](Cc1ccc(O)cc1)C(=O)NC(C)(C)C(=O)NC(C)(C)C(=O)N[C@@H](Cc1ccccc1)C(=O)N[C@@H](CC(C)C)C(=O)O ({Tyr(Nα,Nα-allyl2)}-[Aib][Aib]FL-OH) | 24 |  | 
CN1CC[C@]23c4c5ccc(O)c4O[C@H]2C(=O)CC[C@@]3(NC(=O)CSSCC(=O)N[C@@]23CCC(=O)[C@@H]4Oc6c(O)ccc7c6[C@@]42CCN(C)[C@@H]3C7)[C@H]1C5 |  | 0.4 | Activity [5]: 25; inhibition [6]: 50%
